Efa HMGR inh: inhibitors of E. faecalis class II HMGR, primary screen, biochemical, Enterococcus faecalis. purified E. faecalis HMGR, NADPH absorbance 340 nm kinetic. inhibition, % at 10 µM. 190,000 tested, 0.41% active;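 active means inhibition above a set limit, the median over all tested compounds plus 3 SD, cut at about 9.5% in these data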;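 further: enzyme runs in reverse so mevalonate oxidation gives rising NADPH absorbance; 0% = complete reaction with DMSO and 100% = background rate lacking mevalonate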
TNAP act hi DEA: TNAP activators at high phosphate acceptor level, primary screen, biochemical, luminescence, uHTS | Alkaline phosphatase, tissue-nonspecific isozyme (Homo sapiens), P05186 | purified TNAP, CDP-star luminescence, 1 M DEA, 30 min; active compounds read high; 0 = EDTA background, 1 = DMSO-only activity | activation factor at 20 µM | 200,000 tested, under 10 active | AID 1136, 2008;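 active means activation factor at least 2 at 20 µM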
Target sequence (P05186 whole entry, looked up): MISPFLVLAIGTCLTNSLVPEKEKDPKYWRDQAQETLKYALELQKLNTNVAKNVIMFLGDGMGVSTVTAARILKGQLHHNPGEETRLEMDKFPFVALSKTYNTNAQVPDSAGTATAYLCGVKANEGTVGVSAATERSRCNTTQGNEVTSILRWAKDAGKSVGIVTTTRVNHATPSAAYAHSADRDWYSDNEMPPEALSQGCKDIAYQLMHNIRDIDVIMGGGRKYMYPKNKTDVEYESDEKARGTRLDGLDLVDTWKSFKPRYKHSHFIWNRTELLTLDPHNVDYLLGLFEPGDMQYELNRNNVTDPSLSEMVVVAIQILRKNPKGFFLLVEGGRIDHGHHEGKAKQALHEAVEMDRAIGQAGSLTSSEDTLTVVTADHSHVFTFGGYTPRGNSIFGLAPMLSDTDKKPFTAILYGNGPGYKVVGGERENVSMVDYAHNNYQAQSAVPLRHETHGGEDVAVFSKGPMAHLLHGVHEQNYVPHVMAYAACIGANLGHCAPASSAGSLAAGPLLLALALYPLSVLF
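Test system – human TNAP · Doses – 20 µM single point · Incubation – 30 min, room temperature · Signal – luminescent substrate turnover signal · Read-out basis – activation factor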
Furin inh: human furin inhibitors, primary screen, biochemical, fluorescence intensity. inhibition, % at 20 µM or 30 µM. P09958. AID 463115, 2010. 220,000 tested, 0.061% active. purified furin, fluorogenic substrate cleavage; in the data active means inhibition above about 25%
TNAP inh hi DEA: human TNAP enzyme inhibitors, primary screen, biochemical, luminescent, high phosphate acceptor level, uHTS; purified TNAP, CDP-star luminescence, 1 M DEA; Alkaline phosphatase, tissue-nonspecific isozyme (Homo sapiens), P05186; inhibition, % at 20 µM; 200,000 tested, 0.03% active; AID 1135, 2008;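 active means over 50% inhibition of tissue-nonspecific alkaline phosphatase at 20 µM in the single-dose screen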;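 further: plate controls were DMSO wells for no effect and EDTA-quenched wells as full inhibition for full effect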
TNAP inh noacc: human TNAP enzyme inhibitors, primary screen, biochemical, luminescent, no phosphate acceptor, uHTS | Alkaline phosphatase, tissue-nonspecific isozyme (Homo sapiens), P05186 | inhibition, % at 20 µM | purified TNAP, CDP-star luminescence, 30 min | 200,000 tested, 0.26% active;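 active means tissue-nonspecific alkaline phosphatase inhibition above about 50% at 20 µM in the single-dose screen, limit read from the data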;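 further: 0% = DMSO negative control and 100% = EDTA positive control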
Pf gametocyte: late stage P. falciparum gametocyte viability inhibitors, primary screen, ATP luminescence, HTS; P. falciparum stage V gametocytes, 24 h; AID 743093, 2013; 150,000 tested, 0.065% active; inhibition, % at 10.9 µM;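 active means inhibition above the mean plus 3 SD of compounds within the control limits, set per campaign, cut at about 38% in these data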;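 further: 0% = DMSO wells and 100% = medium only without gametocytes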
* hit, by the source's call; . = not tested or not shown. Shown are actives, neighbours in structure and some others; about 0.68% of the full set was active somewhere.

SMILES	Efa HMGR inh	TNAP act hi DEA	Furin inh	TNAP inh hi DEA	TNAP inh noacc	Pf gametocyte
COCc1cc(C)n(CC(=O)Nc2ccccc2OC)c(=O)c1C#N	-5.1	1.1	-18.9	-6.1	-10.4	.
CC1(C)CC(=O)C(C=Nc2cccnc2/N=C/C2=C(O)CC(C)(C)CC2=O)=C(O)C1	5.0	1	54.7*	1.2	-85.0	-5.7
O=C(Nc1cccnc1)c1cccc(S(=O)(=O)N2CCCCC2)c1	12.5*	1.1	-21.0	-6.1	-9.0	-4.1
CCN(CC)CC(=O)Nc1ccc(/C(C)=N/NC2=NCCN2)cc1	9.7*	1	-20.1	-2.8	-9.7	.
CCCCCCCCCC(=O)Nc1cccnc1	10.4*	1.1	-22.1	-5.9	-4.0	.
O=C(c1ccccc1)N1CCCC(c2ccc(Cl)cc2)=N1	-2.8	1	-13.9	-1.6	-3.6	.
COc1ccc(CC(NC(C)=O)C(=O)NC2CCN(c3c(Cc4ccccc4)c(C)nc4ncnn34)CC2)c(OC)c1 (centres undefined)	-2.4	1	-16.1	-3.3	-10.2	-14.6
CS(=O)(=O)N(CC(=O)NCCSCc1ccccc1)c1ccccc1Br	.	.	.	.	.	7.7
O=C1c2ccccc2C(O)N1Cc1cccs1 (centres undefined)	-2.4	1	-17.4	-2.2	-7.9	54.7*
O=C(/C=C/c1ccccc1)NNC(=O)C1CC1	-2.9	1	-10.9	-4.1	-9.0	.
Cn1cnnc1Sc1ccc(C(=O)OCC(=O)NC2CC2)cc1[N+](=O)[O-]	15.5*	1	1.6	-4.2	5.2	-11.5
Cc1nn(-c2ccccc2)c2nc(-c3ccncc3)cc(C(=O)NCc3ccco3)c12	0.8	1.1	-32.2	-8.8	-13.7	55.9*
Nc1nc(NC(=O)c2ccccc2)nn1-c1ccccc1	-6.0	1	-12.9	-4.1	-9.1	57.7*
O=C(CN1CCCC1)Nc1ccc([N+](=O)[O-])cc1	-3.1	1	-12.0	-3.8	-11.0	.
CCN(CC(=O)NCCc1ccccc1)S(=O)(=O)c1ccc(Br)cc1	-3.9	1	-13.6	-1.9	-7.7	-33.4
C=CCCOc1ccccc1C(N)=O	.	.	-9.9	.	.	5.1
CC(C)NC(=O)CC(=O)N/N=C\c1ccccc1C(=O)O	-2.2	1	-30.9	-3.2	-7.6	-2.6
COc1ccc(OC)c(CC(NC(C)=O)C(=O)NC2CCN(c3cc(C)nc4ncnn34)CC2)c1 (centres undefined)	9.7*	1	-26.2	-1.8	-6.1	-7.9
Cc1cccc(/N=C/C2=C(O)CC(C)(C)CC2=O)n1	.	.	45.7*	.	.	8.8
CC(C(=O)O)N1C(=O)c2ccccc2C1=O (centres undefined)	12.5*	1.1	-15.9	-5.5	-13.7	8.1
O=C(CNC(=O)c1ccc(S(=O)(=O)N2CCCC2)cc1)N/N=C/c1ccc(Cl)cc1	15.7*	1	-21.1	-1.7	-4.6	-2.4
O=C(N/N=C/c1ccco1)c1cc(-c2ccc3ccccc3c2)n[nH]1	-6.4	1	-13.3	-2.6	3.2	.
COCCCN(C(=S)NC(=O)c1ccc(C(C)(C)C)cc1)c1c(N)n(Cc2ccccc2)c(=O)[nH]c1=O	-5.1	1	-17.8	3.8	-26.0	6.4
CCOC(=O)c1ccc(N(C(=O)c2cnccn2)C(C(=O)NC2CCCCC2)c2cn(C)nc2C)cc1 (centres undefined)	15.2*	1.1	-15.4	-6.8	0.5	9.2
O=c1[nH][nH]c(-c2ccccc2O)c1C(C[N+](=O)[O-])c1cccc(Cl)c1 (centres undefined)	-0.1	0.6	-19.3	42.3	48.7	.
SMILES	Efa HMGR inh	TNAP act hi DEA	Furin inh	TNAP inh hi DEA	TNAP inh noacc	Pf gametocyte
Cc1ccc(/C([O-])=C(/C(=S)NCc2ccco2)[n+]2ccccc2)cc1	-0.6	1.1	7.7	-7.4	-9.4	.
COc1cc(/C=N/c2oc(-c3ccccc3)cc2C#N)ccc1O	10.1*	0.9	-11.0	10.0	23.0	.
CCN(C(=O)C(C)Cl)c1ccccc1 (centres undefined)	-2.6	1	-23.2	1.4	-8.0	-21.0
CC(=O)OCC1=C(C(=O)O)N2C(=O)C(NC(=O)C(C)Cn3nc(C)c(Cl)c3C)C2SC1 (centres undefined)	-6.1	1	-17.7	-1.8	-3.1	-32.4
Clc1ccc(-c2ccc(SCc3ccccn3)nn2)cc1	-4.9	1	2.0	-3.0	0.5	1.5
O=C(COC(=O)c1n[nH]c2ccccc12)NC(=O)NC1CCCC1	3.9	1	-22.9	2.3	25.1	.
Cc1nc(SCC(=O)Nc2cccnc2Cl)nc(C)c1C	0.9	1	-35.9	-2.8	-3.4	.
O=C(CN1C(=O)c2ccccc2C1=O)Nc1sc2c(c1C(=O)NCc1ccco1)CCCC2	-2.3	1	28.5*	-2.0	-0.1	-1.2
COc1ccccc1C1NC=C([N+](=O)[O-])C=C1[N+](=O)[O-] (centres undefined)	7.3	0.9	-0.5	5.6	57.4*	10.8
Cc1ccc(/C=C/C(=O)O)cc1S(=O)(=O)NCCCO	22.2*	1	-30.3	-2.4	-9.2	14.6
CCOC(=O)/C(N=Nc1c(C)n(C)n(-c2ccccc2)c1=O)=C(\C)O	-2.3	1	-6.1	4.3	8.3	64.6*
CCC1CCCCN1C(=O)COC(=O)c1n[nH]c2ccccc12 (centres undefined)	2.1	1	-30.3	-1.7	56.4*	.
c1ccc(CSc2ccc(-c3ccccn3)nn2)nc1	-4.5	1	-23.6	0.1	54.5*	-15.2
COc1ccc(-c2c(N)n[nH]c2C)cc1OC	14.7*	1.1	-24.2	-6.4	-6.1	7.9
CCOC(=O)C1=C(C)NC(=O)NC1C1CC=CCC1 (centres undefined)	-4.4	1.1	-30.4	-5.6	-12.1	-12.7
CC(NC(=O)c1cc(=O)[nH]c2ccccc12)c1ccccc1 (centres undefined)	11.9*	1	-8.9	-4.5	-6.3	8.5
CC(=O)Nc1ccc(S(=O)(=O)Nc2cccc(-c3ccc4nncn4n3)c2)cc1	11.2*	1	-29.1	-2.6	-11.6	8.1
CC(O)C(=O)N/N=C/c1ccccc1C(=O)O (centres undefined)	13.4*	1	-25.7	-4.4	-9.4	9.2
CC1(C)CC(=O)C(C=Nc2ccncc2)=C(O)C1	.	.	-8.3	.	.	.
NC(Cc1c[nH]c2ccccc12)C(=O)NCc1ccco1 (centres undefined)	-5.5	1.1	-17.1	-5.7	-8.7	-12.6

Screening data from PubChem.
